Published values pooled from the literature.
Compare with care: the assays were run in different laboratories.
Organism: Staphylococcus aureus
Observed: microbial growth

SMILES | assay | test system | conditions | inhibition zone
CC[C@H]1OC(=O)[C@H](C)[C@@H](O[C@H]2C[C@@](C)(OC)[C@@H](O)[C@H](C)O2)[C@H](C)[C@@H](O[C@@H]2O[C@H](C)C[C@H](N(C)C)[C@H]2O)[C@](C)(O)C[C@@H](C)/C(=N\OCOCCOC)[C@H](C)[C@@H](O)[C@]1(C)O | disc diffusion | ATCC6538 | 20000 µg/mL, 24 h | 20 mm
COc1cc(C=CC(=O)CC(c2ccc(N(C)C)cc2)n2ccnc2)ccc1O (stereo not shown) | disc diffusion | ATCC29213 | 250 µg/mL | 9 mm
O=C(O)c1cn(C2CC2)c2cc(N3CCNCC3)c(F)cc2c1=O | – | SG511 | 1000 µg/mL | 18 mm
[H]/N=C(/N)N[C@H]1[C@H](O)[C@@H](O)[C@H](O[C@@H]2O[C@@H](C)[C@](O)(C=O)[C@H]2O[C@@H]2O[C@@H](CO)[C@H](O)[C@@H](O)[C@@H]2NC)[C@@H](N/C(N)=N\[H])[C@@H]1O | well diffusion | NCIM5021 | 125 µg/mL | 20 mm
CC(=O)C1=C(C)N2NC(C)(c3ccccc3O)N(C(C)C(=O)O)C2=NC1c1ccc(Cl)cc1 (stereo not shown) | – | ATCC25923 | 15 µg/mL, 24 h | 17 mm
CC1(C)S[C@@H]2[C@H](NC(=O)[C@H](N)c3ccc(O)cc3)C(=O)N2[C@H]1C(=O)O | disc diffusion | ATCC29213 | 250 µg/mL | 9.37 mm
CN[C@H](CC(C)C)C(=O)N[C@H]1C(=O)N[C@@H](CC(N)=O)C(=O)N[C@H]2C(=O)N[C@H]3C(=O)N[C@H](C(=O)N[C@H](C(=O)O)c4cc(O)cc(O)c4-c4cc3ccc4O)[C@H](O)c3ccc(c(Cl)c3)Oc3cc2cc(c3O[C@@H]2O[C@H](CO)[C@@H](O)[C@H](O)[C@H]2O[C@H]2C[C@](C)(N)[C@H](O)[C@H](C)O2)Oc2ccc(cc2Cl)[C@H]1O | disc diffusion | ATCC29213 | 31.2 µg/disc, 24 h | 18 mm
Cc1ccc2nc(-n3nc(C(C)C)c4c3-c3ccccc3C4=O)sc2c1 | well diffusion | NCIM5021 | 500 µg/mL | 13 mm
CC(C(=O)O)N1C2=NC(c3ccc(Cl)cc3)C3=C(OC(C)(C)OC3=O)N2NC1(C)c1ccccc1O (stereo not shown) | – | ATCC25923 | 15 µg/mL, 24 h | 24 mm
COc1cc(C=Cc2cc(-c3ccc(N(C)C)cc3)nc(O)n2)ccc1O | disc diffusion | ATCC29213 | 250 µg/mL | 6 mm
CCOC(=O)C1=C(C)N2NC(c3ccccc3O)N(C(Cc3c[nH]c4ccccc34)C(=O)O)C2=NC1c1ccc(Cl)cc1 (stereo not shown) | – | ATCC25923 | 15 µg/mL, 24 h | 33 mm
COc1ccc2nc(-n3nc(CC(C)C)c4c3-c3ccccc3C4=O)sc2c1 | well diffusion | NCIM5021 | 1000 µg/mL | 13 mm
CC(=O)C1=C(C)N2NC(C)(c3ccccc3O)N(C(Cc3c[nH]c4ccccc34)C(=O)O)C2=NC1c1ccc(Cl)cc1 (stereo not shown) | – | ATCC25923 | 15 µg/mL, 24 h | 33 mm
CC(C)c1nn(-c2nc3ccccc3s2)c2c1C(=O)c1ccccc1-2 | well diffusion | NCIM5021 | 1000 µg/mL | 12 mm
CC(=O)C1=C(C)N2NC(c3ccccc3O)N(C(Cc3c[nH]c4ccccc34)C(=O)O)C2=NC1c1ccc(Cl)cc1 (stereo not shown) | – | ATCC25923 | 15 µg/mL, 24 h | 32 mm
CC(C)c1nn(-c2nc3ccc(Br)cc3s2)c2c1C(=O)c1ccccc1-2 | well diffusion | NCIM5021 | 250 µg/mL | 11 mm
N#Cc1c(-c2ccc(Cl)cc2)nc2n(c1=O)NC(c1ccccc1O)N2C(Cc1c[nH]c2ccccc12)C(=O)O (stereo not shown) | – | ATCC25923 | 15 µg/mL, 24 h | 32 mm
COc1cc(C=CC(=O)CC(c2ccc([N+](=O)[O-])cc2)n2ccnc2)ccc1O (stereo not shown) | disc diffusion | ATCC29213 | 250 µg/mL | 6 mm
Cc1nn(-c2nc3ccccc3s2)c2c1C(=O)c1ccccc1-2 | well diffusion | NCIM5021 | 1000 µg/mL | 11 mm
